Compounds with a hit are over-represented: about 2.1% of the library has one in this group of screens.
Calpain2 inh = blocks pig calpain II enzyme activity; actives 0.37% (n = 220,000); purified calpain II, fluorogenic peptide substrate, 30 min; AID 1236; inhibition, % at 16 µM;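 active means inhibition above about 50%, limit read from the data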
TNF necrop inh = TNF-alpha cell death inhibition in Jurkat FADD-/- cells; activation (protection from cell death), % at 10 µM; AID 463075; Jurkat FADD-/- TNF necroptosis rescue, ATP luminescence, 24 h; 0 = TNF only, 100 = no-TNF cells; actives 0.068% (n = 220,000);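 active means activation, meaning protection from cell death, of at least 50% relative to plate controls; inactive means activation below 50%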;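 further: necroptosis triggered by 40 ng/mL TNF-alpha added together with compound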
L929 necroptosis = blocks zVAD induced death of L929 cells; viability rescue, % at 10 µM; L929 zVAD necroptosis rescue, ATP luminescence, 24 h; with zVAD 60 µM; actives 0.38% (n = 220,000); AID 1377;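 active means activation, scaled between plate controls, above about 75%, limit read from the data; inactive means activation under that limit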;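 further: 0% = zVAD with DMSO and 100% = DMSO alone without zVAD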
Pf gametocyte = P. falciparum stage V gametocyte viability inhibition. inhibition, % at 10.9 µM. P. falciparum stage V gametocytes, ATP luminescence, 24 h. actives 0.065% (n = 150,000). AID 743093;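 active means inhibition above the mean plus 3 SD of compounds within the control limits, set per campaign, cut at about 38% in these data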;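 further: 0% = DMSO wells and 100% = medium only without gametocytes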
Wee1 stabilizer = inhibitors of human Wee1 degradation; P30291; HeLa Luc-Wee1K328M stability, luciferase luminescence; 100% = proteasome inhibitor MG132 effect; reporter increase, % at 5 µM; actives 1.2% (n = 220,000); AID 1321;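 active means activation above the mean of all tested compounds plus 3 SD, set per screening run, cut at about 8.8% in these data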;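 further: cells exposed to compound for 20 h before luminescence read; 0% = DMSO alone and 100% = MG132 at 30 µM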
Target sequence (P30291 whole entry K328M): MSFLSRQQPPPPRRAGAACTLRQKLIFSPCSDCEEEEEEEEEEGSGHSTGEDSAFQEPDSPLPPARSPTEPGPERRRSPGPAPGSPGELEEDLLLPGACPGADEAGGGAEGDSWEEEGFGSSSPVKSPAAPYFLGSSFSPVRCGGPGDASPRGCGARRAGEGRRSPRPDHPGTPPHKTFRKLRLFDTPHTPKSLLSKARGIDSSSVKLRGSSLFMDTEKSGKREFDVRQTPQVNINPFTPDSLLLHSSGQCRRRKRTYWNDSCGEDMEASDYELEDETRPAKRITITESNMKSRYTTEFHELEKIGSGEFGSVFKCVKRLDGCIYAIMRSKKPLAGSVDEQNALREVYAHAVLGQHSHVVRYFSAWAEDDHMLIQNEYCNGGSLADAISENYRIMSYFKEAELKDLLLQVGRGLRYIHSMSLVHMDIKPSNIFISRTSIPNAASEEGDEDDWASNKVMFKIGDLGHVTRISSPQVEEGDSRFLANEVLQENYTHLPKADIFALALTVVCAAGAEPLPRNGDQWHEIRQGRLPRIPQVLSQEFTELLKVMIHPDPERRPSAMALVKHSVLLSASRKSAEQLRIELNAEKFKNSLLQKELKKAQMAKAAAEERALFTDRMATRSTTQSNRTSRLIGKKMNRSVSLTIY
RBBP9 inh = human RBBP9 hydrolase inhibition | recombinant RBBP9, FP-Rh probe fluorescence polarization | inhibition, % at 7.94 µM | actives 0.2% (n = 220,000) | AID 1515;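 active means inhibition above the campaign mean of all tested compounds plus 3 SD, cut at about 14% in these data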;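 further: plate controls were DMSO wells with RBBP9 for no effect and wells lacking RBBP9 protein for full effect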
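Material: RBBP9 protein. Amount: RBBP9 at 2.5 µM in dispensed solution, before mixing. Schedule: 30 min then 45 min, 25 °C. Medium: Tris buffer pH 8.0, NaCl, Pluronic. Measured by: fluorescence polarization. Measure: percent inhibition from mP, scaled between DMSO and no-protein wells. Replication: one well per compound.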
The depositor's hits bear a star; i = inactive; / = no result given.

SMILES | Calpain2 inh | TNF necrop inh | L929 necroptosis | Pf gametocyte | Wee1 stabilizer | RBBP9 inh
O=C(COc1ccc(Oc2ccccc2)cc1)NCc1cn2ccccc2n1 | 19.4 | -8.9 | -2.0 | 7.2 | 10.5* | -2.8
CC(=O)Nc1cccc(/C(C)=N/NC(=O)c2cccs2)c1 | 24.7 | 1.1 | / | -20.0 | -2.0 | -12.0
CC1(C)Oc2ccc3ccc(=O)oc3c2/C(=C/NCCN/C=C2\C(=O)C(C)(C)Oc3ccc4ccc(=O)oc4c32)C1=O | -150.4 | -5.9 | -1.0 | / | -0.7 | -3.2
CCCC(=O)NC(=S)c1c(C)n(C)n(-c2ccccc2)c1=O | 1.8 | -0.2 | 2.3 | -25.6 | 2.6 | 10.4
COc1ccc(Nc2oc(-c3ccc(F)cc3)nc2C#N)cc1 | 5.2 | -8.1 | 1.2 | -27.3 | 9.3* | -7.2
CCc1[nH]c(=O)c(C#N)c2c1CSC(C)(C)C2 | -9.2 | -2.0 | 1.4 | / | -0.6 | -1.5
CCC(=O)NC(NC(=S)Nc1cccc2cccnc12)C(Cl)(Cl)Cl (stereo not drawn) | 8.3 | 1.0 | 0.0 | -6.8 | 9.8* | 1.9
CC(C)CC(=O)N1CC(C)N(C(=O)CC(C)C)CC1C (stereo not drawn) | -16.5 | 1.4 | -0.2 | 11.3 | -1.1 | -4.5
CCC1=C(c2cc(OC)c(OC)c(OC)c2)C2(CCCC2)C(=O)O1 | / | / | / | -6.3 | / | /
CCN(CC)c1ccc(C(=O)NNC(=O)CCl)cc1 | 69.4* | -3.4 | 3.8 | 2.5 | 8.4 | 8.8
Cc1nc(N2CCN(Cc3ccc4c(c3)OCO4)CC2)nc2c1C(=O)CC(c1ccco1)C2 (stereo not drawn) | 67.3* | -13.2 | 0.0 | -22.6 | 5.2 | -2.4
CCCCCCCCCCCCCCCC[n+]1ccc(/C=N/O)cc1 | 28.5 | -14.6 | 2.5 | 27.8 | -2.8 | 39.9*
CC(C)n1cnc2cc(NCc3ccccn3)ccc21 | -48.4 | 1.2 | 0.0 | / | 0.5 | -0.9
CCCCCCCCCCCCCCCC[n+]1ccc(C(N)=O)cc1 | 72.0* | -10.9 | -0.2 | / | 0.4 | -0.5
COCCSc1ccccc1C(=O)Nc1ccccc1C#N | -16.9 | 0.3 | 3.5 | -2.6 | -3.3 | 1.3
Cc1ccc2nc(-c3ccc(NC(=O)CN4CCN(c5ccccn5)CC4)cc3)sc2c1 | -70.0 | 3.1 | 0.4 | -2.0 | 8.1 | -9.2
NC(=O)c1ccccc1NC(=O)/C=C/c1ccccc1 | -16.2 | 0.5 | 13.1 | -39.6 | 5.1 | -7.6
COc1cccc(CNc2ccc([N+](=O)[O-])c(NCC(=O)O)n2)c1 | 88.8* | 0.1 | 1.0 | -22.8 | 2.0 | -2.5
CCOC(=O)C1(Cc2ccc(OC)cc2)CCN(C(=O)CCn2ccc(C)n2)CC1 | -12.7 | -0.9 | -0.7 | -3.0 | 8.8* | 5.3
CN(CCC#N)C(=O)COC(=O)c1c2c(nc3ccccc13)/C(=C/c1ccco1)CC2 | -73.2 | -0.9 | 1.8 | -11.3 | 10.3* | -4.2
COc1ccc(NC(=O)c2ccccc2-c2ccccc2)c(C)c1 | 9.4 | -1.3 | -0.6 | / | -0.1 | -2.8
CN(C)S(=O)(=O)c1ccccc1N=C=S | -2.9 | 6.7 | -1.4 | / | -1.9 | 16.2*
O=C(/C=C/c1ccccc1)Nc1ccc(N2CCCCC2)cc1 | 1.2 | 0.0 | 2.2 | 1.3 | 9.0* | 0.4
CC(CCc1ccccc1)NC(=O)CSc1ccccc1 (stereo not drawn) | 23.8 | 1.0 | 0.1 | / | -2.7 | -6.4
O=C1CC[C@@H](OCc2ccccc2)CCN1CC[C@H](Sc1ccccc1)c1ccccc1 | / | / | / | -22.5 | / | /
SMILES | Calpain2 inh | TNF necrop inh | L929 necroptosis | Pf gametocyte | Wee1 stabilizer | RBBP9 inh
CCN=C(N/N=C/c1ccc([N+](=O)[O-])cc1)SC | 12.1 | -0.9 | 0.2 | / | 1.7 | -7.5
CCOc1ccccc1OCCC(=O)OCC(=O)c1ccc[nH]1 | -53.9 | 0.4 | 1.4 | 2.9 | -2.9 | -11.2
CCCCOc1ccc(C(=O)N/C(=C\c2cccc([N+](=O)[O-])c2)C(=O)OC(C)C)cc1 | 51.5* | 3.1 | -0.4 | -2.7 | -1.5 | -2.4
COc1ccc(C2C(=O)N(CCc3ccccc3)CC(=O)N2C2CCCCC2)cc1 (stereo not drawn) | 6.0 | 0.9 | -0.3 | -1.2 | 1.9 | 3.3
O=C1OC(c2ccccc2)=C/C1=C\N1CCOCC1 | 2.5 | 1.3 | 0.2 | / | 27.0* | -1.7
Cc1ccc(Nc2nc3ccccc3c(=O)s2)cc1C | -12.8 | 0.1 | -0.3 | 2.2 | 10.0* | -4.9
COc1cccc(C2=CC(c3cccc(OC)c3OC(F)F)n3nnnc3N2)c1 (stereo not drawn) | -18.2 | -1.8 | 0.6 | / | 0.7 | -1.1
COC(=O)Cn1cnc2ccccc2c1=O | 18.2 | 1.1 | 0.2 | 5.2 | -0.9 | -5.1
CCOC(=O)CSc1nc(C(C)C)nc2sc(C)c(C)c12 | 54.5* | 0.2 | 1.8 | -23.6 | -2.2 | -9.9
CC(C)(C)NC(=O)NC(=O)CN1CCc2ccccc21 | 22.7 | -0.1 | 0.2 | 24.0 | 2.2 | 2.8
O=C1NC(Cc2ccccc2)C(=O)N1Cc1cc([N+](=O)[O-])cc2c1OCOC2 (stereo not drawn) | 5.0 | 1.3 | 0.0 | 11.1 | -2.0 | 2.2
CN(C)/C(=N\S(=O)(=O)c1ccc(Br)cc1)c1ccccc1 | / | / | / | 20.1 | / | /
CCn1c(SCc2ccc(F)cc2)nnc1C1CCN(S(=O)(=O)c2ccc(OC)cc2)CC1 | 59.2* | -4.6 | 0.8 | / | 1.5 | 0.7
COc1cc(/C=C2/SC(=O)NC2=O)ccc1Oc1ccc([N+](=O)[O-])cc1[N+](=O)[O-] | 63.5* | 4.8 | 0.1 | -1.7 | 5.1 | -7.2
O=C(Cn1ncc(Cl)c(Cl)c1=O)c1ccc(Cl)cc1 | -13.9 | -13.8 | -0.5 | / | 3.1 | -1.7
O=c1[nH]c2ccccc2nc1/C=C/c1ccc(F)cc1 | -15.8 | -3.6 | 67.3 | -7.8 | 1.9 | -14.1
O=c1c2ccsc2ncn1Cc1ccccc1F | -18.8 | 47.8 | 0.3 | / | 14.8* | -1.9
CCN(CC)S(=O)(=O)c1ccc2nc(NC(=O)c3ccco3)sc2c1 | 17.7 | 0.0 | -1.3 | -13.7 | 9.6* | 0.2
O=S(=O)(Nc1ccccc1N1CCCCC1)c1ccc(F)cc1F | 4.0 | 0.3 | -0.6 | -22.6 | 0.6 | 2.9
COc1ccc(CNC(=O)C/C(C)=N/NC(=O)C(c2ccccc2)c2ccccc2)cc1 | -16.0 | 25.3 | 90.8* | / | -1.2 | -10.9
O=c1c2c3c(sc2ncn1Cc1ccc(F)cc1)CCC3 | -37.0 | 92.5* | 1.2 | -33.0 | 0.3 | -0.4
Oc1[nH]c(=S)sc1/C=C1\C(c2ccccc2)=Nc2ccccc21 | 17.3 | -1.5 | 2.6 | 6.6 | 6.9 | 3.2
COCCNC(=O)NC(=O)CN1CCCc2ccccc21 | 64.8* | -0.4 | 0.4 | 14.1 | 0.2 | -4.3
CCOc1cc(C)c(Cl)cc1S(=O)(=O)NCCOC | -2.0 | 0.9 | -0.4 | 19.2 | 9.5* | -6.1
CCOC(=O)c1[nH]c(C)c(C(=O)c2ccc(C)cc2)c1C | -5.6 | -20.7 | -0.4 | 15.2 | 9.5* | -4.1
Cc1ccc(CN(c2ccc(C(=O)NCC3CCCO3)cc2)S(C)(=O)=O)cc1 (stereo not drawn) | -2.0 | 1.2 | -0.1 | -36.4 | -1.6 | 1.4

Screening results deposited in PubChem by several laboratories.
